Assay results: ChEMBL document CHEMBL3244269, “Synthesis of carboxyarylindoles and benzofurans as nonsteroidal antiinflammatory agents” (J Med Chem, 1977)

How the values were obtained:
Rattus norvegicus [1] = assay: Antiinflammatory activity in Wistar rat assessed as inhibition of carrageenan-induced paw edema at 200 mg/kg, po administered 30 mins prior challenge measured after 3 hrs relative to placebo-control; format: functional
How it was run: (§1)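 Fasted male Wistar rats, eight per group, dosed orally with 200 mg/kg as a saline-Tween 80 suspension (10 mL/kg), or placebo. After 30 min, 0.1 cm³ of 1% carrageenan in distilled water was injected into the left hind paw plantar surface. Paw volume was read by mercury displacement then and 3 h later. Mean volume increase was compared with placebo as percent inhibition.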

Rattus norvegicus [2] = assay: Toxicity in carrageenan-induced Wistar rat assessed as increase in paw edema at 200 mg/kg, po administered 30 mins prior challenge measured after 3 hrs relative to placebo-control; format: organism-based; parameters: dose 200 mg/kg, route oral; conditions: in vivo; how it was run: as §1

Compound | inhibition in vivo at 200 mg/kg (Rattus norvegicus [1]) | Activity (Rattus norvegicus [2])
COC(=O)c1cc(-c2cc3c(n2-c2ccccc2)CCc2ccccc2-3)ccc1O | 21.7% | Toxic
O=C(O)c1cc(-c2cc3c(n2-c2ccccc2)CCc2ccccc2-3)ccc1O | 37.5% | 
O=C(O)c1cc(-c2cc3c(n2-c2ccccc2)CCCC3)ccc1O | 25.8% | 
CCCCn1c(-c2ccc(O)c(C(=O)O)c2)cc2c1CCCC2 | 41% | 
COC(=O)c1cc(-c2cc3c(o2)CCCC3)ccc1O | 9.8% | Toxic
O=C(O)c1cc(-c2cc3c(o2)CCCC3)ccc1O | 21.5% | 
O=C(O)c1cc(-n2c(-c3ccccc3)cc3c2CCCC3)ccc1O | 64% | 
CC(=O)Oc1ccccc1C(=O)O [ASPIRIN] | 65.3% | 
O=C(O)c1cc(-n2c(-c3ccccc3)cc3c2CCc2ccccc2-3)ccc1O [FENDOSAL] | 64.2% | 
